In ChEMBL document CHEMBL1159047, “Synthesis and biological evaluation of antitumour-active betulin derivatives” (Bioorg Med Chem, 2010):
Active and inactive are the calls of the source. The calls are words filed in the database; no cut-off is given here.

Legend:
A-431 [1] = assay: Growth inhibition of human A431 cells at 30 uM after 96 hrs by SRB assay; type: functional, cell-based
Summary of the method: (§1)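 Same SRB set-up: RPMI 1640 with 10% FBS at 37 °C, 5% CO2, and a 96 h exposure starting 24 h after seeding (DMSO or DMF ≤0.5% final). Percent viable cells relative to untreated controls is read at 30 µM, the top concentration of the 0–30 µM dilution series. Cells were fixed with TCA, stained with SRB and read at 570 nm; ≥3 independent experiments.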

Homo sapiens = organism: Homo sapiens; assay: Growth inhibition of human Liposarcoma cells at 30 uM after 96 hrs by SRB assay; type: functional; summary of the method: as §1
SW480 [2] = assay: Growth inhibition of human SW480 cells at 30 uM after 96 hrs by SRB assay; type: functional, cell-based; summary of the method: as §1
518A2 = assay: Growth inhibition of human 518A2 cells at 30 uM after 96 hrs by SRB assay; type: functional, cell-based; summary of the method: as §1
SW-1736 [3] = assay: Growth inhibition of human SW1736 cells at 30 uM after 96 hrs by SRB assay; type: functional, cell-based; summary of the method: as §1
A2780 [4] = assay: Growth inhibition of human A2780 cells at 30 uM after 96 hrs by SRB assay; type: functional, cell-based; summary of the method: as §1
8505C [5] = assay: Growth inhibition of human 8505C cells at 30 uM after 96 hrs by SRB assay; type: functional, cell-based; summary of the method: as §1
HT-29 [6] = assay: Growth inhibition of human HT-29 cells at 30 uM after 96 hrs by SRB assay; type: functional, cell-based; summary of the method: as §1
HCT-8 [7] = assay: Growth inhibition of human HCT8 cells at 30 uM after 96 hrs by SRB assay; type: functional, cell-based; summary of the method: as §1
FaDu [8] = assay: Growth inhibition of human FADU cells at 30 uM after 96 hrs by SRB assay; type: functional, cell-based; summary of the method: as §1
HCT-116 [9] = assay: Growth inhibition of human HCT116 cells at 30 uM after 96 hrs by SRB assay; type: functional, cell-based; summary of the method: as §1
DLD-1 [10] = assay: Growth inhibition of human DLD1 cells at 30 uM after 96 hrs by SRB assay; type: functional, cell-based; summary of the method: as §1
A253 = assay: Growth inhibition of human A253 cells at 30 uM after 96 hrs by SRB assay; type: functional, cell-based; summary of the method: as §1
A549 [11] = assay: Growth inhibition of human A549 cells at 30 uM after 96 hrs by SRB assay; type: functional, cell-based; summary of the method: as §1
HCT-116 [12] = assay: Cytotoxicity against human HCT116 cells after 96 hrs by SRB assay; type: functional, cell-based; conditions: HCT-116, 96 h
Summary of the method: (§2)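 Monolayer cells grown in RPMI 1640 with 10% heat-inactivated FBS and penicillin/streptomycin at 37 °C, 5% CO2. Cells were seeded and, after 24 h, exposed to serial dilutions (0–30 µM; DMSO or DMF ≤0.5% final) for 96 h. They were then fixed with 10% TCA at 4 °C, stained with 0.4% SRB and dissolved in 10 mM Tris, with absorbance read at 570 nm. IC50 comes from semi-log dose–response curves of survival versus untreated controls, from ≥3 independent experiments.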

SW-1736 [13] = assay: Cytotoxicity against human SW1736 cells after 96 hrs by SRB assay; type: functional, cell-based; conditions: SW-1736, 96 h; summary of the method: as §2
A2780 [14] = assay: Cytotoxicity against human A2780 cells after 96 hrs by SRB assay; type: functional, cell-based; conditions: A2780, 96 h; summary of the method: as §2
A-431 [15] = assay: Cytotoxicity against human A431 cells after 96 hrs by SRB assay; type: functional, cell-based; conditions: A-431, 96 h; summary of the method: as §2
HT-29 [16] = assay: Cytotoxicity against human HT-29 cells after 96 hrs by SRB assay; type: functional, cell-based; conditions: HT-29, 96 h; summary of the method: as §2
MCF7 = assay: Cytotoxicity against human MCF7 cells after 96 hrs by SRB assay; type: functional, cell-based; conditions: MCF7, 96 h; summary of the method: as §2
HCT-8 [17] = assay: Cytotoxicity against human HCT8 cells after 96 hrs by SRB assay; type: functional, cell-based; conditions: HCT-8, 96 h; summary of the method: as §2
A549 [18] = assay: Cytotoxicity against human A549 cells after 96 hrs by SRB assay; type: functional, cell-based; conditions: A549, 96 h; summary of the method: as §2
8505C [19] = assay: Cytotoxicity against human 8505C cells after 96 hrs by SRB assay; type: functional, cell-based; summary of the method: as §2
FaDu [20] = assay: Cytotoxicity against human FADU cells after 96 hrs by SRB assay; type: functional, cell-based; summary of the method: as §2
[21] = Cytotoxicity against human 518A2 cells after 96 hrs by SRB assay; type: functional, cell-based; conditions: 518A2, 96 h; summary of the method: as §2
SW480 [22] = assay: Cytotoxicity against human SW480 cells after 96 hrs by SRB assay; type: functional, cell-based; conditions: SW480, 96 h; summary of the method: as §2
[23] = Cytotoxicity against human Liposarcoma cells after 96 hrs by SRB assay; type: functional, cell-based; summary of the method: as §2
[24] = Cytotoxicity against human A253 cells after 96 hrs by SRB assay; type: functional, cell-based; conditions: A253, 96 h; summary of the method: as §2
DLD-1 [25] = assay: Cytotoxicity against human DLD1 cells after 96 hrs by SRB assay; type: functional, cell-based; conditions: DLD-1, 96 h; summary of the method: as §2

Structure (SMILES)	growth inhibition (GI) (A-431 [1])	growth inhibition (GI) (Homo sapiens)	growth inhibition (GI) (SW480 [2])	growth inhibition (GI) (518A2)	growth inhibition (GI) (SW-1736 [3])	growth inhibition (GI) (A2780 [4])	growth inhibition (GI) (8505C [5])	growth inhibition (GI) (HT-29 [6])	growth inhibition (GI) (HCT-8 [7])	growth inhibition (GI) (FaDu [8])	growth inhibition (GI) (HCT-116 [9])	growth inhibition (GI) (DLD-1 [10])	growth inhibition (GI) (A253)	growth inhibition (GI) (A549 [11])	IC50 (HCT-116 [12])	IC50 (SW-1736 [13])	IC50 (A2780 [14])	IC50 (A-431 [15])	IC50 (MCF7)	IC50 (HCT-8 [17])	other results
C=C(C)[C@@H]1CC[C@]2([C@@H]3O[C@@H]3C#N)CC[C@]3(C)[C@H](CC[C@@H]4[C@@]5(C)CC[C@H](OC(C)=O)C(C)(C)[C@@H]5CC[C@]43C)[C@@H]12	inactive	inactive	inactive	inactive	inactive	inactive	inactive	inactive	inactive	inactive	inactive	inactive	inactive	inactive	–	–	–	–	–	–	–
C=C(C)[C@@H]1CC[C@]2(/C=C/C(=O)OCC)CC[C@]3(C)[C@H](CC[C@@H]4[C@@]5(C)CC[C@H](OC)C(C)(C)[C@@H]5CC[C@]43C)[C@@H]12	inactive	inactive	inactive	inactive	inactive	inactive	inactive	inactive	inactive	inactive	inactive	inactive	inactive	inactive	–	–	–	–	–	–	–
C=C(C)[C@@H]1CC[C@]2([C@@H]3O[C@H]3C(=O)OC)CC[C@]3(C)[C@H](CC[C@@H]4[C@@]5(C)CC[C@H](OC(C)=O)C(C)(C)[C@@H]5CC[C@]43C)[C@@H]12	inactive	inactive	inactive	inactive	–	–	inactive	inactive	inactive	inactive	–	inactive	inactive	inactive	18.1 µM	17.6 µM	12.3 µM	–	–	–	–
C=C(C)[C@@H]1CC[C@]2([C@H](O)CC(=O)OCC)CC[C@]3(C)[C@H](CC[C@@H]4[C@@]5(C)CC[C@H](OC(C)=O)C(C)(C)[C@@H]5CC[C@]43C)[C@@H]12	–	inactive	inactive	inactive	–	–	inactive	–	–	inactive	–	inactive	–	–	13 µM	23.5 µM	21 µM	18.7 µM	27.3 µM	16.5 µM	IC50 (HT-29 [16]): 21.8 µM; IC50 (A549 [18]): 28.2 µM
C=C(C)[C@@H]1CC[C@]2(/C=C3\CCOC3=O)CC[C@]3(C)[C@H](CC[C@@H]4[C@@]5(C)CC[C@H](OC(C)=O)C(C)(C)[C@@H]5CC[C@]43C)[C@@H]12	–	inactive	inactive	inactive	–	inactive	inactive	inactive	inactive	inactive	–	inactive	inactive	inactive	13.9 µM	18.8 µM	–	19.4 µM	–	–	–
C=C(C)[C@@H]1CC[C@]2([C@H](O)[C@H]3CCOC3=O)CC[C@]3(C)[C@H](CC[C@@H]4[C@@]5(C)CC[C@H](OC(C)=O)C(C)(C)[C@@H]5CC[C@]43C)[C@@H]12	–	–	–	–	–	–	–	inactive	–	–	–	–	–	–	10.7 µM	18.5 µM	12.4 µM	11.7 µM	11.7 µM	8.3 µM	IC50 (8505C [19]): 22.2 µM; IC50 (FaDu [20]): 17.5 µM; IC50 [21]: 17.9 µM; IC50 (SW480 [22]): 16.4 µM; IC50 [23]: 17.4 µM; IC50 [24]: 16.8 µM; IC50 (A549 [18]): 21.1 µM; IC50 (DLD-1 [25]): 17.4 µM
C=C(C)[C@@H]1CC[C@]2([C@H]3CO3)CC[C@]3(C)[C@H](CC[C@@H]4[C@@]5(C)CC[C@H](O)C(C)(C)[C@@H]5CC[C@]43C)[C@@H]12	–	–	–	inactive	inactive	inactive	–	–	–	inactive	–	inactive	–	inactive	20.3 µM	–	–	23.5 µM	28.6 µM	24.6 µM	IC50 (8505C [19]): 24.3 µM; IC50 (HT-29 [16]): 18.2 µM; IC50 (SW480 [22]): 16.8 µM; IC50 [23]: 24.7 µM; IC50 [24]: 20.1 µM
C=C(C)[C@@H]1CC[C@]2([C@@H]3O[C@@]34CCOC4=O)CC[C@]3(C)[C@H](CC[C@@H]4[C@@]5(C)CC[C@H](OC(C)=O)C(C)(C)[C@@H]5CC[C@]43C)[C@@H]12	inactive	inactive	inactive	inactive	inactive	inactive	inactive	inactive	inactive	inactive	inactive	inactive	–	inactive	–	–	–	–	–	–	–
C=C(C)[C@@H]1CC[C@]2([C@@H]3CO3)CC[C@]3(C)[C@H](CC[C@@H]4[C@@]5(C)CC[C@H](O)C(C)(C)[C@@H]5CC[C@]43C)[C@@H]12	–	–	–	–	inactive	–	–	–	–	inactive	–	inactive	–	inactive	19.9 µM	–	28.2 µM	20.1 µM	23.6 µM	20.6 µM	IC50 (8505C [19]): 22.3 µM; IC50 (HT-29 [16]): 15.4 µM; IC50 [21]: 26.8 µM; IC50 (SW480 [22]): 16.2 µM; IC50 [23]: 22.4 µM; IC50 [24]: 18.8 µM
